According to ChEMBL document CHEMBL2034880, “Synthesis and biological evaluation of pyrimidine-based dual inhibitors of human epidermal growth factor receptor 1 (HER-1) and HER-2 tyrosine kinases” (J Med Chem, 2012):

How the values were obtained:
[1] = AUC (0 to last) in ICR mouse at 10 mg/kg, po; assay type: ADME, organism-based; design: time 0 - last, dose 10 mg/kg, route oral; details: plasma
How it was run: (§1)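 Male ICR mice (27 5 g) and male Sprague-Dawley rats (250 10 g), n = 3 per route. Single oral gavage dose (mice 10 mg/kg, rats 5 mg/kg) and tail-vein iv dose (mice 2 mg/kg, rats 1 mg/kg). Compound given as HCl salt in 30% PEG400 and 5% ethanol in distilled water. Jugular blood drawn at set times over at least 24 h into heparin. Plasma level measured by LC/MS/MS after acetonitrile protein precipitation.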

[2] = Cmax in ICR mouse at 10 mg/kg, po; assay type: ADME, organism-based; design: dose 10 mg/kg, route oral; details: in vivo; how it was run: as §1
[3] = Half life in ICR mouse at 10 mg/kg, po; assay type: ADME, organism-based; design: dose 10 mg/kg, route oral; details: in vivo; how it was run: as §1
[4] = Oral bioavailability in ICR mouse at 10 mg/kg; assay type: ADME, organism-based; details: in vivo; how it was run: as §1
[5] = AUC (0 to last) in Sprague-Dawley rat at 5 mg/kg, po; assay type: ADME, organism-based; design: dose 5 mg/kg, route oral, time 0 - last; details: plasma; how it was run: as §1
[6] = Cmax in Sprague-Dawley rat at 5 mg/kg, po; assay type: ADME, organism-based; design: dose 5 mg/kg, route oral; details: in vivo; how it was run: as §1
[7] = Half life in Sprague-Dawley rat at 5 mg/kg, po; assay type: ADME, organism-based; design: dose 5 mg/kg, route oral; details: in vivo; how it was run: as §1
[8] = Oral bioavailability in Sprague-Dawley rat at 5 mg/kg; assay type: ADME, organism-based; details: in vivo; how it was run: as §1
[9] = tested on: SK-BR-3; test: Cytotoxicity against human SKBR3 cells overexpressing HER-2 gene after 72 hrs by SRB assay; assay type: functional, cell-based; details: SK-BR-3, 72 h
How it was run: (§2)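 A431 and SK-Br3 cells grown in DMEM (4.5 g/L glucose, 1.5 g/L sodium bicarbonate) with 10% FBS at 37 °C, humidified 5% CO2. Proliferation/growth inhibition IC50 values are means of three independent experiments, each run in duplicate.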

[10] = tested on: A-431; test: Cytotoxicity against human A431 cells overexpressing HER-1 gene after 72 hrs by SRB assay; assay type: functional, cell-based; details: A-431, 72 h; how it was run: as §2
[11] = Half life in human liver microsomes at 5 uM
[12] = Half life in rat liver microsomes at 5 uM
[13] = Half life in dog liver microsomes at 5 uM
[14] = Half life in mouse liver microsomes at 5 uM
[15] = biological target: Tyrosine-protein kinase ABL1 (Homo sapiens, UniProt P00519); test: Inhibition of Abl at 3 uM
[16] = biological target: Aurora kinase A (Homo sapiens) (UniProt O14965); test: Inhibition of Aurora A at 3 uM
[17] = biological target: Tyrosine-protein kinase Blk (Homo sapiens) (UniProt P51451); test: Inhibition of Blk at 3 uM
[18] = biological target: Vascular endothelial growth factor receptor 1 (Homo sapiens, UniProt P17948); test: Inhibition of Flt1 at 3 uM
[19] = biological target: Hepatocyte growth factor receptor (Homo sapiens, UniProt P08581); test: Inhibition of MET at 3 uM
[20] = biological target: Tyrosine-protein kinase SYK (Homo sapiens, UniProt P43405); test: Inhibition of Syk at 3 uM
[21] = biological target: 5'-AMP-activated protein kinase catalytic subunit alpha-1 (Homo sapiens, UniProt Q13131); details: 3 uM
[22] = biological target: Cyclin-dependent kinase 1/cyclin B1 (Homo sapiens) (UniProt P06493+P14635); details: 3 uM
[23] = biological target: Mast/stem cell growth factor receptor Kit (Homo sapiens, UniProt P10721); details: 3 uM
[24] = biological target: Focal adhesion kinase 1 (Homo sapiens, UniProt Q05397); details: 3 uM
[25] = biological target: Fibroblast growth factor receptor 1 (Homo sapiens, UniProt P11362); details: 3 uM
[26] = biological target: Receptor-type tyrosine-protein kinase FLT3 (Homo sapiens) (UniProt P36888); details: 3 uM
[27] = biological target: Insulin-like growth factor 1 receptor (Homo sapiens, UniProt P08069); details: 3 uM
[28] = biological target: Insulin receptor (Homo sapiens, UniProt P06213); details: 3 uM
[29] = biological target: Tyrosine-protein kinase JAK2 (Homo sapiens, UniProt O60674); details: 3 uM
[30] = biological target: Serine/threonine-protein kinase STK11 (Homo sapiens) (UniProt Q15831); details: 3 uM
[31] = biological target: Dual specificity mitogen-activated protein kinase kinase 1 (Homo sapiens, UniProt Q02750); details: 3 uM
[32] = biological target: Platelet-derived growth factor receptor alpha (Homo sapiens, UniProt P16234); details: 3 uM
[33] = biological target: Platelet-derived growth factor receptor beta (Homo sapiens, UniProt P09619); details: 3 uM
[34] = biological target: Serine/threonine-protein kinase pim-1 (Homo sapiens, UniProt P11309); details: 3 uM
[35] = biological target: T1, Receptor tyrosine-protein kinase erbB-2 (Homo sapiens, UniProt P04626); details: SK-BR-3, 1 uM
[36] = biological target: T1, Receptor tyrosine-protein kinase erbB-2; details: SK-BR-3, 1 uM; remark: listed apart in the source

T1 sequence (P04626 whole entry): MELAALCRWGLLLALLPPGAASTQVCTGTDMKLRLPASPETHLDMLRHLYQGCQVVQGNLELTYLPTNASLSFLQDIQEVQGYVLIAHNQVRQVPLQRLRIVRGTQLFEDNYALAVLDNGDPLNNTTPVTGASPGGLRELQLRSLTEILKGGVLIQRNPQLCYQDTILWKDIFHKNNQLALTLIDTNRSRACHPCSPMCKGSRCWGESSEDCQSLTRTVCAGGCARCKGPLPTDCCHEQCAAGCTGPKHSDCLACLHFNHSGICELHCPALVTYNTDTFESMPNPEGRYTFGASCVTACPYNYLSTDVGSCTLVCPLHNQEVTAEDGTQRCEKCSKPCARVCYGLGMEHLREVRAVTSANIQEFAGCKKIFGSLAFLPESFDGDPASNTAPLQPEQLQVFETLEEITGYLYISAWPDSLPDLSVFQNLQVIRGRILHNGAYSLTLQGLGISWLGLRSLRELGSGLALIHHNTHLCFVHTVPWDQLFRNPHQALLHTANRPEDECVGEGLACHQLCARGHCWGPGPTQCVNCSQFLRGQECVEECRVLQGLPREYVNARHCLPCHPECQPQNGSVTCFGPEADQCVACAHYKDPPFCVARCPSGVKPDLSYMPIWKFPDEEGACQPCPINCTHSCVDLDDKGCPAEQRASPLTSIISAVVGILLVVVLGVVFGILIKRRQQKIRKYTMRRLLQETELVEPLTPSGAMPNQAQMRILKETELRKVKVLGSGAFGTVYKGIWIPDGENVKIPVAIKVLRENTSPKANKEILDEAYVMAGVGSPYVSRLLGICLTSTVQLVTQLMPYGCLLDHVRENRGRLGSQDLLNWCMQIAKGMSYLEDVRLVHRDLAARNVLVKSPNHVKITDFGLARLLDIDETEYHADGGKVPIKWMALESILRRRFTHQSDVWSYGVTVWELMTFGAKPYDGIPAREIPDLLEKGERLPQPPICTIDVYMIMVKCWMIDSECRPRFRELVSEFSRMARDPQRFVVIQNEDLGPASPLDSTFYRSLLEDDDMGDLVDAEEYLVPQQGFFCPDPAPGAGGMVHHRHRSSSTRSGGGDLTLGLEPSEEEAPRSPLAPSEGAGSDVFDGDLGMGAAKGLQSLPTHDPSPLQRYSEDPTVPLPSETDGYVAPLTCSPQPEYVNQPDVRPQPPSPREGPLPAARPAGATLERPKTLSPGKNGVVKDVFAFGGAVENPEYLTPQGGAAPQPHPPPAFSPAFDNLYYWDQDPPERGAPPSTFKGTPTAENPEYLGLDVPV
Sequence of Tyrosine-protein kinase ABL1 (P00519 whole entry): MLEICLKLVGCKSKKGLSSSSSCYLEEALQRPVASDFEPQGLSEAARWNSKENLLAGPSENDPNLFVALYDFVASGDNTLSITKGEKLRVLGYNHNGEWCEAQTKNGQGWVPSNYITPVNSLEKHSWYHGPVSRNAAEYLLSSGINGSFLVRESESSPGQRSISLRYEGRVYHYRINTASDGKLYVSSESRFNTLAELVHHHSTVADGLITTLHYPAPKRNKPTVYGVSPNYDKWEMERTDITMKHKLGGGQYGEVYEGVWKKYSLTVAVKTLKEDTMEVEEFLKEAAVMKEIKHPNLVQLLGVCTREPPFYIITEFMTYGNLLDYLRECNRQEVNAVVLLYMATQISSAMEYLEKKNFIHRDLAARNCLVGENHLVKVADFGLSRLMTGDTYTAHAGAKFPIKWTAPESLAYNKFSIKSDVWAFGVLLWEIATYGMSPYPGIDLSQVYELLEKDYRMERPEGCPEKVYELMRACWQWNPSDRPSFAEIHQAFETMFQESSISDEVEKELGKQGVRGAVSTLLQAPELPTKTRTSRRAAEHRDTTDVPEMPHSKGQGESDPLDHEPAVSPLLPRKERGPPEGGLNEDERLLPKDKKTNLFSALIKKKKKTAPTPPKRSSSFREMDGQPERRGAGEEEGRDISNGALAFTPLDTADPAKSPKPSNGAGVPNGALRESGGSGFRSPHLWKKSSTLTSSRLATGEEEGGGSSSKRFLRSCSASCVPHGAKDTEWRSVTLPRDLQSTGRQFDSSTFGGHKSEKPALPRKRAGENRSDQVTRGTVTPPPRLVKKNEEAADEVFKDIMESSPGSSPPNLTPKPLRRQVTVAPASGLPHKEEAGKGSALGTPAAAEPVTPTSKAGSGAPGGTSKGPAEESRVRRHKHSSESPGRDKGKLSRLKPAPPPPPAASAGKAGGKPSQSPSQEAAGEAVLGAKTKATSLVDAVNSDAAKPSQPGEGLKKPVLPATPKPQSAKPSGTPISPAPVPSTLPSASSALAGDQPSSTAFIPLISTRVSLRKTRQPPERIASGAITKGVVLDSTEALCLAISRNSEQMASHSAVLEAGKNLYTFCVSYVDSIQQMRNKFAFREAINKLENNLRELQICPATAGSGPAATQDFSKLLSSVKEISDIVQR
Sequence of Serine/threonine-protein kinase STK11 (Homo sapiens) (Q15831 whole entry): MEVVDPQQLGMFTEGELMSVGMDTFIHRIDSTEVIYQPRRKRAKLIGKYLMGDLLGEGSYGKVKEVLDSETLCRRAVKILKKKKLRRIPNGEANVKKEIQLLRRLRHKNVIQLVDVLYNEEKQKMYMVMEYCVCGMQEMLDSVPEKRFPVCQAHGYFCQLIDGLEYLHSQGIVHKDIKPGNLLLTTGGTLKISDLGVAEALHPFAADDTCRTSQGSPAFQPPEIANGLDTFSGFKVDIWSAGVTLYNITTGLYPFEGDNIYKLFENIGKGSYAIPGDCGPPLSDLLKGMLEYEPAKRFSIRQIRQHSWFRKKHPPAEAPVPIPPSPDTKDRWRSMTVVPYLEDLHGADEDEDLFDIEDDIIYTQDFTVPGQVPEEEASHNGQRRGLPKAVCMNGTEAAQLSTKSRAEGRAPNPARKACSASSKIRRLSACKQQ
Sequence of Insulin-like growth factor 1 receptor (P08069 31-736 limits assumed): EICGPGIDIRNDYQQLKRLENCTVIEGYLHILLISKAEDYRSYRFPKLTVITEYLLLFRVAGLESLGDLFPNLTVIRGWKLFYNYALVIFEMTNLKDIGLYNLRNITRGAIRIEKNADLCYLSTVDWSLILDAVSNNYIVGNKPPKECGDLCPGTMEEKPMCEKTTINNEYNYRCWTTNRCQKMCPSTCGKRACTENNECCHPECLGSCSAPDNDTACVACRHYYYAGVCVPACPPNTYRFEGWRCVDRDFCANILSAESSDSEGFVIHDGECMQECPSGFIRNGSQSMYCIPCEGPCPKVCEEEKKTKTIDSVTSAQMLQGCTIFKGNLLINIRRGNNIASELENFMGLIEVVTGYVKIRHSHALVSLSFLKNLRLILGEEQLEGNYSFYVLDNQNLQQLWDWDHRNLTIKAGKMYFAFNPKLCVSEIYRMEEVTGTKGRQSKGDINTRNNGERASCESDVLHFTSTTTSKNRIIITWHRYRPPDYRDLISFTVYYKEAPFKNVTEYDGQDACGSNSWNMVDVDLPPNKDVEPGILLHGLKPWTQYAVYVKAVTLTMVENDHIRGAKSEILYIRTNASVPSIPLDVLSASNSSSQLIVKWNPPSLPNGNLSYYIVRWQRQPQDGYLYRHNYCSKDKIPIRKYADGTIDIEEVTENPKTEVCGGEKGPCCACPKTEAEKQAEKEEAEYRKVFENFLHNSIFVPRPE
Sequence of Insulin-like growth factor 1 receptor (P08069 741-1367 limits assumed): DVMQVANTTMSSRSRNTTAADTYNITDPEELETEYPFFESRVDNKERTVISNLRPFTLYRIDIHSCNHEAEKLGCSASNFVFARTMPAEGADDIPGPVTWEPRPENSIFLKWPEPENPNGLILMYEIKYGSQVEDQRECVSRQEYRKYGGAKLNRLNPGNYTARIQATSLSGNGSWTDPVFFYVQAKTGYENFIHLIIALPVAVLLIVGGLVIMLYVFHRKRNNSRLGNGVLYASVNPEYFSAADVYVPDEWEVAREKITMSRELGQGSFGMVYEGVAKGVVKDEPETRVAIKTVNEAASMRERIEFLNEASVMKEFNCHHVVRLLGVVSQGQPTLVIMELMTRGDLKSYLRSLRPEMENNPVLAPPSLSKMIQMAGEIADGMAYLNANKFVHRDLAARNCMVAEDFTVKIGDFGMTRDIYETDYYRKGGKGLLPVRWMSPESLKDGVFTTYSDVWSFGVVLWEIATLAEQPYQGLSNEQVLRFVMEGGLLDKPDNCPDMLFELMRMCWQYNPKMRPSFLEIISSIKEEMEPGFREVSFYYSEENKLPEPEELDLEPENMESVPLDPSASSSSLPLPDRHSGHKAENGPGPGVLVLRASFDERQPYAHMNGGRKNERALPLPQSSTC
Sequence of 5'-AMP-activated protein kinase catalytic subunit alpha-1 (Q13131 whole entry, looked up): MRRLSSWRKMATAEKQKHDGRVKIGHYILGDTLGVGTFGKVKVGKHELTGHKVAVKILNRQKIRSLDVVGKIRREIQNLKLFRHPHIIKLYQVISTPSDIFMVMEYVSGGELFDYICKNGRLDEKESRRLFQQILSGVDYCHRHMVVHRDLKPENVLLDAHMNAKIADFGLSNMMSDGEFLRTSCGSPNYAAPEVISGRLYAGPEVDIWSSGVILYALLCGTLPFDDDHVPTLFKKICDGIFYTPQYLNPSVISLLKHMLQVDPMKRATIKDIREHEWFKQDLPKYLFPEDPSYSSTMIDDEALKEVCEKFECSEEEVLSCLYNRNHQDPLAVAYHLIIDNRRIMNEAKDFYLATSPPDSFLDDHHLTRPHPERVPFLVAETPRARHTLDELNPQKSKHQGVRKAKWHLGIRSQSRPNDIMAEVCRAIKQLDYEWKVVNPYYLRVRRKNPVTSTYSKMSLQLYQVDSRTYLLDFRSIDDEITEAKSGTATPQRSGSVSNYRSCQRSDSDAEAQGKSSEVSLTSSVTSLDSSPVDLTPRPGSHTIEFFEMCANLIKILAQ
Sequence of Serine/threonine-protein kinase pim-1 (P11309 whole entry, looked up): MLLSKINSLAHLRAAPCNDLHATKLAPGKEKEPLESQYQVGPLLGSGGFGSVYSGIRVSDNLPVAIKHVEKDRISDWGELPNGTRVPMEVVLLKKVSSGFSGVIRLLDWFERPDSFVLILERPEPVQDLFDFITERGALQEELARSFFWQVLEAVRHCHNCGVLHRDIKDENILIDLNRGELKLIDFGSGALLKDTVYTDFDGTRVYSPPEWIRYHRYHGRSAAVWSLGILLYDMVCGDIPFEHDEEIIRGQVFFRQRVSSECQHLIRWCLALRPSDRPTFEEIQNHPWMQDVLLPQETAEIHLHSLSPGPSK

## C=CC(=O)NCc1coc(-c2c(N)ncnc2Nc2ccc(OCc3ccccn3)c(Cl)c2)n1.Cl
[1]
  AUC(0-t): 455 ng·h/mL
[2]
  Cmax: 282 ng/mL
[3]
  half-life: 1660 min
[4]
  bioavailability: 21.6%
[5]
  AUC(0-t): 440 ng·h/mL
[6]
  Cmax: 189 ng/mL
[7]
  half-life: 194 min
[8]
  bioavailability: 21.9%

## C=CC(=O)NCc1coc(-c2cncnc2Nc2ccc(OCc3ccccn3)c(Cl)c2)n1
[9]
  IC50: 9.7 nM
[10]
  IC50: 105 nM

## C=CC(=O)NCc1coc(-c2c(N)ncnc2Nc2ccc(Oc3cccc(Cl)c3Cl)c(Cl)c2)n1
[9]
  IC50: 18.2 nM
[10]
  IC50: 113 nM

## C=CC(=O)NCc1coc(-c2c(N)ncnc2Nc2ccc(Oc3ccc(C)nc3)c(C)c2)n1
[11]; microsomes
  half-life at 5 µM: 39 min
[12]; microsomes
  half-life at 5 µM: 17 min
[13]; microsomes
  half-life at 5 µM: 41 min
[9]
  IC50: 1.1 nM
[14]; microsomes
  half-life at 5 µM: 43 min
[10]
  IC50: 64 nM

## C=CC(=O)NCc1coc(-c2c(N)ncnc2Nc2ccc(Oc3cc(C(F)(F)F)nn3C)c(Cl)c2)n1
[11]; microsomes
  half-life at 5 µM: > 100 min
[12]; microsomes
  half-life at 5 µM: > 100 min
[13]; microsomes
  half-life at 5 µM: > 100 min
[9]
  IC50: 3.3 nM
[14]; microsomes
  half-life at 5 µM: > 100 min
[10]
  IC50: 65 nM

## C=CC(=O)NCc1coc(-c2c(N)ncnc2Nc2ccc(Oc3cc(Cl)ccc3Cl)c(Cl)c2)n1
[11]; liver microsomes
  half-life at 5 µM: 96 min
[12]; liver microsomes
  half-life at 5 µM: 51 min
[13]; liver microsomes
  half-life at 5 µM: > 100 min
[9]
  IC50: 1.9 nM
[14]; liver microsomes
  half-life at 5 µM: 57 min
[10]
  IC50: 184 nM

## C=CC(=O)NCc1coc(-c2c(N)ncnc2Nc2ccc(Oc3ccccc3)c(Cl)c2)n1
[11]; liver microsomes
  half-life at 5 µM: > 100 min
[12]; liver microsomes
  half-life at 5 µM: 59 min
[13]; liver microsomes
  half-life at 5 µM: > 100 min
[9]
  IC50: 3.1 nM
[14]; liver microsomes
  half-life at 5 µM: 48 min
[10]
  IC50: 60 nM

## C=CC(=O)NCc1coc(-c2c(N)ncnc2Nc2ccc(Oc3ccc(C)nc3)c(Cl)c2)n1
[9]
  IC50: 6.1 nM
[10]
  IC50: 68 nM

## C=CC(=O)NCc1coc(-c2c(N)ncnc2Nc2ccc(Oc3ccccn3)c(Cl)c2)n1
[11]; liver microsomes
  half-life at 5 µM: 39 min
[12]; liver microsomes
  half-life at 5 µM: 16 min
[13]; liver microsomes
  half-life at 5 µM: 24 min
[9]
  IC50: 1.7 nM
[14]; liver microsomes
  half-life at 5 µM: 15 min
[10]
  IC50: 36 nM

## C=CC(=O)NCc1coc(-c2c(N)ncnc2Nc2ccc(Oc3ccccc3F)c(Cl)c2)n1
[9]
  IC50: 4.7 nM
[10]
  IC50: 29 nM

## C=CC(=O)NCc1cc(-c2cncnc2Nc2ccc(OCc3ccccn3)c(Cl)c2)on1
[9]
  IC50: 122 nM
[10]
  IC50: 2.2 nM

## C=CC(=O)NCc1coc(-c2c(N)ncnc2Nc2ccc(Oc3cccc(F)c3)c(Cl)c2)n1
[11]; liver microsomes
  half-life at 5 µM: > 100 min
[12]; liver microsomes
  half-life at 5 µM: 54 min
[13]; liver microsomes
  half-life at 5 µM: > 100 min
[9]
  IC50: 0.5 nM
[14]; liver microsomes
  half-life at 5 µM: > 100 min
[10]
  IC50: 75 nM

## C=CC(=O)NCc1coc(-c2c(N)ncnc2Nc2ccc(F)c(Cl)c2)n1
[11]; liver microsomes
  half-life at 5 µM: 16 min
[12]; liver microsomes
  half-life at 5 µM: 24 min
[13]; liver microsomes
  half-life at 5 µM: 9 min
[9]
  IC50: 34.1 nM
[14]; liver microsomes
  half-life at 5 µM: 9 min
[10]
  IC50: 52 nM

## C=CC(=O)Nc1cccc(-c2cncnc2Nc2ccc(OCc3ccccn3)c(Cl)c2)c1
[9]
  IC50: 6.1 nM
[10]
  IC50: 593 nM

## C=CC(=O)NCc1coc(-c2c(N)ncnc2Nc2ccc(Oc3cccnc3)c(Cl)c2)n1
[11]; liver microsomes
  half-life at 5 µM: 15 min
[12]; liver microsomes
  half-life at 5 µM: 9 min
[13]; liver microsomes
  half-life at 5 µM: 39 min
[9]
  IC50: 2.4 nM
[14]; liver microsomes
  half-life at 5 µM: 18 min
[10]
  IC50: 68 nM

## C=CC(=O)NCc1coc(-c2c(N)ncnc2Nc2ccc(Cl)c(Cl)c2F)n1
[11]; liver microsomes
  half-life at 5 µM: > 100 min
[12]; liver microsomes
  half-life at 5 µM: > 100 min
[13]; liver microsomes
  half-life at 5 µM: > 100 min
[9]
  IC50: 92.6 nM
[14]; liver microsomes
  half-life at 5 µM: 74 min
[10]
  IC50: 282 nM

## C=CC(=O)NCc1coc(-c2c(N)ncnc2Nc2ccc(Oc3ccc(Cl)cc3Cl)c(Cl)c2)n1
[9]
  IC50: 6.5 nM
[10]
  IC50: 105 nM

## C=CC(=O)NCc1coc(-c2c(N)ncnc2Nc2ccc(Oc3ccnn3C)c(Cl)c2)n1
[11]; microsomes
  half-life at 5 µM: > 100 min
[12]; microsomes
  half-life at 5 µM: 25 min
[13]; microsomes
  half-life at 5 µM: 51 min
[9]
  IC50: 4 nM
[14]; microsomes
  half-life at 5 µM: 39 min
[10]
  IC50: 66 nM

## C=CC(=O)NCc1coc(-c2c(N)ncnc2Nc2ccc(OCc3cccc(F)c3)c(Cl)c2)n1
[11]; liver microsomes
  half-life at 5 µM: 45 min
[12]; liver microsomes
  half-life at 5 µM: 29 min
[13]; liver microsomes
  half-life at 5 µM: > 100 min
[9]
  IC50: 3.9 nM
[10]
  IC50: 59 nM

## C=CC(=O)NCc1coc(-c2c(N)ncnc2Nc2ccc(OCc3ccccn3)c(Cl)c2)n1
[15]
  inhibition: 15%
[16]
  inhibition: 42%
[17]
  inhibition: 77%
[18]
  inhibition: 15%
[19]
  inhibition: 13%
[20]
  inhibition: 15%
[21]
  inhibition: 0%
[22]
  inhibition: 0%
[23]
  inhibition: 0%
[24]
  inhibition: 0%
[25]
  inhibition: 0%
[26]
  inhibition: 0%
[27]
  inhibition: 0%
[28]
  inhibition: 0%
[29]
  inhibition: 0%
[30]
  inhibition: 0%
[31]
  inhibition: 14%
[32]
  inhibition: 0%
[33]
  inhibition: 0%
[34]
  inhibition: 2%
[35]
  inhibition: 87.5%
[36]
  inhibition: 68.2%

## C=CC(=O)NCCNC(=O)c1c(N)ncnc1Nc1ccc(OCc2ccccn2)c(Cl)c1
[9]
  IC50: > 1000 nM
[10]
  IC50: > 1000 nM

## C=CC(=O)NCC#Cc1cncnc1Nc1ccc(OCc2ccccn2)c(Cl)c1
[9]
  IC50: > 1000 nM
[10]
  IC50: > 1000 nM

## C=CC(=O)NCc1coc(-c2c(N)ncnc2Nc2ccc(Oc3ccc(F)cc3)c(Cl)c2)n1
[11]; liver microsomes
  half-life at 5 µM: > 100 min
[12]; liver microsomes
  half-life at 5 µM: 66 min
[13]; liver microsomes
  half-life at 5 µM: > 100 min
[9]
  IC50: 6 nM
[14]; liver microsomes
  half-life at 5 µM: > 100 min
[10]
  IC50: 39 nM

## C=CC(=O)NCc1coc(-c2c(N)ncnc2Nc2ccc(OCc3ccccn3)c(F)c2)n1
[11]; liver microsomes
  half-life at 5 µM: 27 min
[12]; liver microsomes
  half-life at 5 µM: 16 min
[13]; liver microsomes
  half-life at 5 µM: 44 min
[9]
  IC50: 6.1 nM
[14]; liver microsomes
  half-life at 5 µM: 9 min
[10]
  IC50: 63 nM
